Only some compounds are listed: those with a hit (about 2% of all), similar ones and a draw of the others.
PABP FP inh = PABP-poly(A) binding inhibition. P11940. PABP-poly(A) RNA binding, fluorescence polarization. inhibition, % at 35 µM. hit rate 1% among 290,000. AID 2014;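 further: calls also rest on retests at 20 µM and on dose response follow-up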
MLLE-PAM2 inh = blocks PAM2 peptide binding to the PABP1 MLLE domain | P11940 | GST-MLLE / FITC-PAM2 fluorescence polarization | inhibition, % at 20 µM | hit rate 0.36% among 360,000 | AID 588489; in the data active means inhibition above about 35%, passing the limit was not always enough
HCV core dimer = HCV core protein dimerization inhibition. TR-FRET GST/Flag-core106 dimerization, 1536-well. inhibition, % at 5 µM. hit rate 0.33% among 300,000. AID 1899;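 active means inhibition above the mean of all tested compounds plus 3 SD, set per screening campaign, cut at about 45% in these data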
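assay system = GST-tagged and Flag-tagged HCV core protein residues 1-106 | controls = unlabelled core106 and no-GST-core106 wells | incubation = compound-protein-antibody incubation 4 h at 22.5 °C | probe or stimulus = Eu donor and XL665 acceptor anti-tag antibodies | read-out = % inhibition based on acceptor/donor emission ratio | signal = TR-FRET 671 and 617 nm emission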
DNA FID counter = counter-screen for HCV NS3 helicase inhibitors: DNA intercalator displacement | inhibition, % at 7.9 µM | hit rate 0.17% among 290,000 | DNA fluorescent intercalator displacement, fluorescence | AID 1845; in the data active means inhibition above about 37%;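 further: higher means more ethidium bromide displaced from hairpin DNA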
eIF4H FP inh = inhibitors of RNA binding by human eIF4H. Q15056. eIF4H fluorescence polarization binding assay. inhibition, % at 35 µM. hit rate 0.94% among 290,000;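 further: calls also rest on retests at 20 µM and on dose response follow-up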
NS3 helicase inh = HCV NS3 helicase inhibition. NS3 helicase DNA unwinding, Cy5 molecular beacon fluorescence. inhibition, % at 10.9 µM. hit rate 0.56% among 290,000;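 active means inhibition above the mean of all tested compounds plus 3 SD, set per campaign, cut at about 35% in these data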
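Measured by: Cy5 fluorescence, 0 and 60 min reads / Assay system: NS3 helicase fragment of HCV / Control set: low DMSO, high thioflavine S at 110 µM / Times: 1 h reaction at 25 °C, ATP-initiated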
A number is an active result; n = inactive; u = inconclusive; x = no result shown; + = active, no number. Unless noted, how the calls were made is not given here.

SMILES	PABP FP inh	MLLE-PAM2 inh	HCV core dimer	DNA FID counter	eIF4H FP inh	NS3 helicase inh
O=C(c1cc2ccccc2o1)N1CCN(c2ccccn2)CC1	n	n	n	n	n	n
Cc1ccc(CN2C(=O)N/C(=C/c3ccc(-c4ccc(C(=O)O)cc4)o3)C2=O)cc1	46	n	n	n	69	n
CC(C)c1ccc(C(=O)N2CCCCC2c2cc(C(=O)Nc3ccncc3)no2)cc1 (stereo unspecified)	x	n	x	x	x	x
Cc1nonc1NC(=O)CSc1nc2ccccc2o1	72.2	n	n	n	83.3	n
O=C1C2CC=C(Cl)CC2C(=O)N1CCCCCCN1C(=O)C2CC=C(Cl)CC2C1=O (stereo unspecified)	100	n	n	n	99	n
CCOc1cc(N2CCOCC2)c(OCC)cc1NC(=O)CN1CCC(Cc2ccccc2)CC1	n	n	n	n	n	n
COc1ccc(NC(=O)CN(C)C(=O)c2cc3c(s2)CCC3)cc1	x	n	69.6	x	x	x
O=C(O)c1ccc(CN2C[C@@H](CO)O[C@@H](n3cnc4c(NCc5ccc(F)cc5)ncnc43)C2)cc1	x	n	x	x	x	x
Cc1ccc(S(=O)(=O)Nc2cc(C)c(O)c(Sc3n[nH]c(C)n3)c2)cc1	n	42	n	n	n	n
CC(C)Cc1nn2c(=O)cc(CSCC(=O)Nc3ccccc3F)nc2s1	n	n	n	n	n	n
Cc1ccc(-n2c(-c3cc(-c4ccco4)[nH]n3)n[nH]c2=S)c(Br)c1	45	n	n	n	u	n
COc1ccccc1C(=O)NN1C(=O)/C(=C/c2cccn2C)SC1=S	72.8	x	x	n	n	n
CCCn1c(/C=C/c2ccccc2)nc2ccccc21	n	n	n	n	n	n
C#CCOCCOCCOCCNc1nc(N2CCN(C(=O)[C@H](Cc3ccc(O)cc3)n3cc([C@@H](N)C(C)CC)nn3)CC2)nc(N2CCN(C(=O)[C@H](Cc3cc4ccccc4[nH]3)n3cc([C@@H](N)C(C)CC)nn3)CC2)n1 (stereo partly specified)	n	n	n	51	n	n
Cc1cccc(-c2nc(NCCCN3CCOCC3)c3ccccc3n2)c1	n	n	n	53	n	n
Nc1ccc2cc3[nH]c4cc(N)ccc4c3nc2c1	x	n	x	x	x	x
Cc1onc(-c2ccccc2)c1C(=O)Nc1nc(-c2ccccc2)cs1	n	n	54	n	n	n
CN1CCN(c2nc3nonc3nc2N2CCN(C)CC2)CC1	100	n	n	n	80	n
CCc1ccccc1NC(=O)C1CCCN(c2ncnc3onc(-c4ccc(F)cc4)c23)C1 (stereo unspecified)	n	n	n	n	n	n
CCC1Cc2[nH]c(=S)[nH]c(=O)c2C(c2ccc(F)cc2)O1 (stereo unspecified)	x	n	x	x	x	x
CCN(C(=O)CN(C1=NC2CS(=O)(=O)CC2S1)c1ccc(OC)cc1)c1cccc(C)c1 (stereo unspecified)	x	n	x	x	x	x
CCCCn1c(N)c(C(=S)NC(=O)CC(C)(C)C)c(=O)n(C)c1=O	n	48	n	n	n	n
CCOc1ccc(S(=O)(=O)N2CCN(C(=O)CN3C(=O)NC(C)(C)C3=O)CC2)cc1	x	n	x	x	x	x
CCN1CCN(CCNC(=O)c2ccc(/C=C3/Sc4ccccc4N(Cc4cccc(Cl)c4)C3=O)cc2)CC1	n	n	n	38.7	n	n
COc1cccc2c1C(=O)c1c(O)c3c(c(O)c1C2=O)C[C@@](O)(C(=O)CO)C[C@@H]3O[C@H]1C[C@H](N)[C@H](O)[C@H](C)O1	n	n	n	59	u	n
SMILES	PABP FP inh	MLLE-PAM2 inh	HCV core dimer	DNA FID counter	eIF4H FP inh	NS3 helicase inh
CN(C)CCCNc1ccc(-c2n[nH]c(=O)c3ccccc23)cc1[N+](=O)[O-]	n	n	n	n	n	n
Cc1cc(C)c(S(=O)(=O)NCc2ccc3c(c2)cc(C)n3C)c(C)c1	n	n	n	n	n	n
CC(=O)Nc1cccc(-c2csc(C(C)(O)c3ccc(F)c(F)c3)n2)c1 (stereo unspecified)	x	n	x	x	x	x
NC(=O)NOCc1c(Cl)cccc1Cl	n	n	n	n	n	n
COc1ccc(N(CC(=O)NC2CC3CCC2C3)S(=O)(=O)c2ccc(C)cc2)cc1Cl (stereo unspecified)	x	n	x	x	x	x
O=[N+]([O-])c1ccccc1/C=C/C=N/n1c(-c2ccc(Cl)cc2)n[nH]c1=S	n	n	83	n	n	n
CNC(=S)Nc1sc2c(c1C(=O)OC)CCC2	+	n	n	n	u	n
Cc1ccc2nc(N(CCCN(C)C)C(=O)c3ccc(S(=O)(=O)N4CCc5ccccc5C4)cc3)sc2c1	n	n	n	n	n	n
CCOc1ccccc1N1CCN(CC(=O)N(CC(C)C)c2c(N)n(CC(C)C)c(=O)[nH]c2=O)CC1	51	n	n	n	9.0	n
CCOC(=O)c1sc2nc3c(SCCC#N)cc(C(=O)c4cc(F)ccc4O)cn3c(=O)c2c1C	n	n	50.2	n	n	n
COc1ccc(C2CCCCC2SCC(=O)O)cc1OC (stereo unspecified)	x	n	x	x	x	x
Cc1cc(NC(=O)CN2C(=O)NC(c3ccccc3)(c3ccc(C)c(C)c3)C2=O)no1 (stereo unspecified)	x	n	x	x	x	x
CC(C)CN(C(=O)COc1ccc([N+](=O)[O-])cc1)c1c(N)n(CC(C)C)c(=O)[nH]c1=O	x	n	x	x	x	x
N#Cc1c2n(c(=S)n(-c3ccccc3[N+](=O)[O-])c1=O)CCCCC2	n	50.7	n	n	n	n
O=c1[nH]c(SCCc2ccccc2)nc2c1CCC2	x	n	x	x	x	x
CCN(CC)c1cccc(OCC(=O)N(C)CCC#N)c1	57	n	n	n	60	n
COc1ccc(C(C(=O)NC2CCCC2)N(C(=O)c2snc(C(N)=O)c2N)c2cccc(O)c2)cc1 (stereo unspecified)	n	n	n	n	68.1	n
O=C1CC(Nc2ccccc2)C(=O)N1c1ccc(N2CCOCC2)cc1 (stereo unspecified)	n	n	n	n	n	n
c1ccc(-c2csc(NC3=NCCCCC3)n2)cc1	64	n	n	n	2.5	n
O=C(N/N=C/c1ccccn1)c1ccc(NC(=O)c2cccc([N+](=O)[O-])c2)cc1	+	n	n	n	75	n
COc1cc(CC(=O)OCC(=O)NCc2ccco2)cc(OC)c1OC	x	n	x	x	x	x
Oc1cccc(C=NCc2ccccc2)c1O	46	n	n	n	90	n
O=C(/C=C/c1ccco1)Oc1ccc(C(=S)N2CCOCC2)cc1	+	n	n	n	97	n
CCCCn1c(NC(=O)c2ccccc2)c(C#N)c2nc3ccccc3nc21	n	n	x	n	n	40
CC(C)(C)OC(=O)NC(CNCc1ccccc1)Cc1ccccc1 (stereo unspecified)	x	n	n	x	x	x
NC(N)=NC(=S)Nc1ccc(Cl)cc1	n	44.5	x	n	n	n
CCCc1ccc(S(=O)(=O)N/N=C(/C)c2ccc3c(c2)OCO3)cc1	n	n	x	n	n	n
N#CC1=C(N)Oc2cc(N)ccc2C1c1ccc(F)cc1F (stereo unspecified)	20.0	n	n	n	n	n
CN(C)C(=O)c1ccc(NC(=O)COc2cccc(Oc3ccccc3)c2)cc1	57	n	n	n	n	n
